As usually defined, the half-life is the time needed for the level to fall by half in the phase considered. Read a low half-life as fast loss.

These results are taken from ChEMBL document CHEMBL4330093, “Biphenyl Gal and GalNAc FmlH Lectin Antagonists of Uropathogenic E. coli (UPEC): Optimization through Iterative Rational Drug Design” (J Med Chem, 2019).

The nature of series [1]: Stability in mouse plasma assessed as compound remaining after 2 hrs. Conditions: for Stability: 2 h. Type of series: ADME, cell-free.
The nature of series [2]: Stability of the compound in simulated intestinal fluid assessed as compound remaining after 2 hrs. Conditions: for Stability: simulated gi fluid, 2 h. Type of series: ADME.
Series [3] in a line: Stability of the compound in simulated gastric fluid assessed as compound remaining after 6 hrs. In kind it is ADME. Conditions: for Stability: simulated gi fluid, 6 h.
The nature of series [4]: Oral bioavailability in Sprague-Dawley rat at 10 mg/kg by LC/MS/MS analysis. In kind it is ADME, organism-based. Conditions: in vivo.
Series [5] in a line: Drug metabolism in mouse plasma assessed as phenol product metabolite formation. In kind it is ADME, cell-free.
The nature of series [6]: Half life in mouse liver microsomes. The conditions noted are these: for t1/2: microsomes. Type of series: ADME, Microsome. On the technique in general: Liver microsomes are vesicles of endoplasmic reticulum, rich in cytochrome P450 enzymes.
Series [7] in a line: Drug metabolism in mouse urine assessed as phenol product metabolite formation. Type of series: ADME, tissue-based.
Series [8] in a line: Half life in Sprague-Dawley rat at 10 mg/kg, po or 3 mg/kg, iv by LC/MS/MS analysis. Type of series: ADME, organism-based. Conditions: in vivo. The method in brief: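 Sprague-Dawley rats got a single 10 mg/kg oral or 3 mg/kg IV dose. Compound was measured over time in plasma and in urine, and t1/2 and clearance were derived from the plasma profile.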
A short description of series [9]: Kinetic solubility of the compound at pH 7.4. Type of series: physicochemical. Conditions: buffer.
Series [10] in a line: Plasma concentration in CD1 mouse at 20 mg/kg, ip after 4 hrs by LC/MS/MS analysis. In kind it is ADME, organism-based. Summed up:
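Single 20 mg/kg intraperitoneal injection in mice. Plasma drug concentrations were followed over time, including 4 h and 8 h points. Cmax was read from the profile, AUC was calculated, and half-life was derived.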

Series [11] can be described thus: Time at which plasma concentration stays above in vitro Escherichia coli C600 C-terminal 6His-tagged biotinylated FmlH lectin domain inhibitory IC50 in CD1 mouse at 20 mg/kg, ip by LC/MS/MS analysis. In kind it is ADME, organism-based. The conditions noted are these: in vivo. Summed up:
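After a single 20 mg/kg IP dose in mice, plasma concentrations were compared with the ELISA IC50 converted to ng/mL. Persistence beyond the last measured point was inferred by extrapolating the plasma kinetics. For the ELISA IC50, biotinylated FmlH lectin domain (20 μg/mL) bound to sialidase-treated bovine submaxillary mucin, with streptavidin-HRP/TMB readout at 450 nm.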

≈ marks a conversion by molar mass, not a printed value.

As to `CC(=O)N[C@H]1[C@H](Oc2cccc(C)c2-c2cccc(NS(=O)(=O)C3CC3)c2)O[C@H](CO)[C@H](O)[C@@H]1O`, the Stability in series [1] is 84%; in series [2], 100%; in series [3] it was 100%. Moreover, the F in series [4] is reported as < 1%. The Drug metabolism result in series [5] and in series [7] was “Metabolite_Detected” in each case. The t1/2 in [6] is > 2.42 h.
With `CC(=O)NC1[C@H](Oc2cccc(C(F)(F)F)c2-c2cccc(NS(C)(=O)=O)c2)O[C@H](CO)[C@H](O)[C@@H]1O` (single isomer, unassigned), the results for the Stability in series [1], in [2] and in [3] were 92%, 92% and 89%, respectively. In series [8], the half-life is 1.16 h. The molecule also returned a Kinetic_solubility in series [9] of 197 µM. In [4], the F is reported as < 1%. In addition, the Drug metabolism result in series [5] and in series [7] was “Metabolite_Detected” each time. For the same molecule, the t1/2 in series [6] is > 2.42 h.
Turning to `CC(=O)NC1[C@H](Oc2cccc(C#N)c2-c2cccc(NS(C)(=O)=O)c2)O[C@H](CO)[C@H](O)[C@@H]1O` (single isomer, unassigned), the Stability is 89% in [1], 100% in [2] and 87% in [3]. Moreover, in series [9], the Kinetic_solubility was 196 µM. Further, the Drug metabolism entry in [5] and in series [7] was “Metabolite_Detected” each time. Further, the t1/2 in series [6] is > 2.42 h.
For `Cc1cccc(O[C@@H]2O[C@H](CO)[C@H](O)[C@H](O)C2NC(=O)C(F)(F)F)c1-c1cccc(NS(C)(=O)=O)c1` (single isomer, unassigned), the remaining at 2 h in [1] (read-out: Stability) was 89%; in series [2] (simulated intestinal fluid, read-out: Stability) it was 89%. The solubility kinetic in [9] (read-out: Kinetic_solubility) was found to be 164 µM (≈ 87.7 µg/mL). Also, in series [3] (simulated gastric fluid, read-out: Stability), the remaining at 6 h is 91%. In addition, the Drug metabolism result in series [5] and in series [7] was “Metabolite_Detected” each time. In series [6] (liver microsomes), the half-life was > 2.42 h.
Regarding `CC(=O)N[C@H]1[C@H](Oc2cccc(F)c2-c2cccc(NS(C)(=O)=O)c2)O[C@H](CO)[C@H](O)[C@@H]1O`, the Stability in series [1] is listed as 89%; in [2], 94%; in series [3], 92%. For the same molecule, the Drug metabolism result in [5] and in [7] was “Metabolite_Detected” in each case. Further, in series [6], the t1/2 is > 2.42 h.
On to `CC(=O)N[C@H]1[C@H](Oc2cccc(C)c2-c2cccc(NS(C)(=O)=O)c2)O[C@H](CO)[C@H](O)[C@@H]1O`, for which the Stability in series [1], in series [2] and in [3] was 100% throughout. The molecule also registered a concentration at 4 h in series [10] of 79.5 ng/mL. For the same molecule, the Drug metabolism result in series [5] and in [7] was “Metabolite_Detected” each time. In addition, the t1/2 in series [6] is > 2.42 h. This molecule registered a Time in [11] of 6 h.
